Laboratory results reported in ChEMBL document CHEMBL1157557, “Synthesis and evaluation of 1,4-diphenylbutadiene derivatives as inhibitors of plasminogen activator inhibitor-1 (PAI-1) production” (Bioorg Med Chem, 2010).

What was measured:
[1] = Photostability assessed as compound remaining by HPLC analysis; assay type: physicochemical
Summary of the method: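 Stock (100 µg/ml in acetonitrile) 0.1 ml mixed with 0.9 ml 0.1 N HCl; kept at room temperature 24 h under room light or foil-protected. Read-out as % compound remaining.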

[2] = species: Bos taurus; assay: Inhibition of TGF-beta-induced plasminogen activator inhibitor-1 production in BCAEC assessed as relative inhibitory potency in BCAEC at 2 uM after 24 hrs by ELISA relative to T-686; assay type: functional
Summary of the method: (§1)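 Bovine endothelial cells (BCaEs, passages 8–9) grown to confluence in E'MEM with 10% FCS, then serum-starved 24 h. Compound added (10 µM […]; 1 µM LPS-induced, 2 µM TGF-β-induced) with or without LPS 1 µg/ml or TGF-β 0.3 ng/ml. After 24 h, conditioned medium cleared by centrifugation (3000 rpm, 10 min, 4 °C) and PAI-1 antigen measured by specific ELISA; activity expressed relative to T-686 reference.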

[3] = Oral bioavailability in dog; assay type: ADME, organism-based, Canis lupus familiaris; settings: in vivo
[4] = Metabolic stability in dog blood assessed as compound remaining after 1 hr by HPLC analysis; assay type: ADME, tissue-based, Canis lupus familiaris; settings: read-out: Stability
Summary of the method: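 Stock (100 µg/ml in acetonitrile) diluted tenfold with saline; 0.3 ml added to 3 ml heparinized dog blood prewarmed to 37 °C and incubated at 37 °C. After 1 h plasma separated with diethyl ether by centrifugation and parent level determined by HPLC; reported as % remaining.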

[5] = species: Bos taurus; assay: Inhibition of LPS-induced plasminogen activator inhibitor-1 production in BCAEC assessed as relative inhibitory potency in BCAEC at 1 uM after 24 hrs by ELISA relative to T-686; assay type: functional; summary of the method: as §1
[6] = species: Rattus norvegicus; assay: Genotoxicity in rat assessed as chromosomal aberration; assay type: toxicity, organism-based; settings: in vivo
[7] = Aqueous solubility in water; assay type: physicochemical
[8] = Inhibition of LPS-induced plasminogen activator inhibitor-1 production in BCAEC after 24 hrs by ELISA; assay type: functional, Bos taurus
Summary of the method: (§2)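 BCaEs (passages 8–9) confluent in E'MEM/10% FCS, serum-starved 24 h, then exposed to compound with LPS (1 µg/ml) or TGF-β (0.3 ng/ml) for 24 h. Medium centrifuged at 3000 rpm, 10 min, 4 °C, and PAI-1 antigen quantified by specific ELISA.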

[9] = Inhibition of TGF-beta-induced plasminogen activator inhibitor-1 production in BCAEC after 24 hrs by ELISA; assay type: functional, Bos taurus; summary of the method: as §2
[10] = species: Bos taurus; assay: Inhibition of LPS-induced plasminogen activator inhibitor-1 production assessed as relative inhibitory potency in BCAEC at 10 uM after 24 hrs by ELISA relative to T-686; assay type: functional; summary of the method: as §1
[11] = system: Rattus norvegicus; assay: Antithrombotic activity in po dosed rat venous thrombosis model assessed as decrease in thrombus weight administered QD for 8 consecutive days measured after 2 hrs of last dose; assay type: functional
Summary of the method: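 Rats were dosed orally once daily for 8 days at 0.3, 1 and 3 mg/kg, with vehicle controls. They were anaesthetised with Nembutal 50 mg/kg ip, and all vena cava branches between the left renal vein and the bifurcation were ligated. 2 h after the last dose, 0.1 ml of 1:10 diluted rabbit brain thromboplastin was injected into the penile dorsal vein. Thrombus dry weight was measured.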

[12] = system: Rattus norvegicus; assay: Toxicity in rat assessed as decrease in locomotor activity at 300 mg/kg, po; settings: in vivo
[13] = system: Rattus norvegicus; assay: Antithrombotic activity in rat arterio-venous shunt model of thrombosis assessed as inhibition of thrombus formation at 10 mg/kg, po QD for 8 consecutive days measured after 2 hrs of last dose; assay type: functional
Summary of the method: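 Rats given test article orally 10 mg/kg once daily for 8 days, controls vehicle. Under Nembutal (50 mg/kg ip), a saline-filled polyethylene tube holding silk thread was placed from the right carotid artery to the left jugular vein. Two hours after the last dose the clamp was released, blood perfused 30 min, and wet weight of thread-bound thrombus taken.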

[14] = Therapeutic index, ratio of ED100 for increase in bleeding time in po dosed rat to ED50 for decrease in thrombus weight in po dosed rat venous thrombosis model; assay type: organism-based; settings: in vivo, read-out: TI
Summary of the method: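 ED100 for prolonged bleeding time (tail incision, oral, daily for 8 days) was divided by ED50 for thrombus weight reduction in the venous thrombosis model (oral, daily for 8 days; ligated vena cava, thromboplastin injected 2 h after the last dose, thrombus dry weight).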

[15] = system: Rattus norvegicus; assay: Toxicity in po dosed rat assessed as increase in bleeding time administered QD for 8 consecutive days measured after 2 hrs of last dose by tail incision bleeding time test; assay type: organism-based; settings: in vivo
Summary of the method: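 Rats were dosed orally once daily for 8 days at 10, 30 and 100 mg/kg, with vehicle controls. Under Nembutal anaesthesia (50 mg/kg ip), 2 h after the last dose, a 2 mm deep incision was made 3.5 cm from the tail tip. Blood was blotted onto filter paper every 30 s, and bleeding time was taken as the time until no blood appeared.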

Row | SMILES | Stability [1] [%] | Activity [2] | bioavailability [3] [%] | Activity [5] | Activity [6] | other results
1 | COc1cc(OC)cc(/C(C)=C2\C(=O)N(Cc3ccncc3)C(=O)\C2=C\c2ccccc2)c1.Cl | 38 | 1.4 | 18 | 1.8 | Non-toxic | remaining at 1 h [4]: 60%; solubility [7]: 0.111 mg/mL
2 | COc1cc(/C=C2/C(=O)NC(=O)/C2=C/c2ccccc2)cc(OC)c1OC | 12 |  | 3 |  | Toxic | IC50 [8]: 0.9 µM; IC50 [9]: 4.3 µM
3 | COC(=O)C(=C(/C)c1cc(OC)cc(OC)c1)/C(=C\c1ccccc1)C(=O)NCc1ccncc1.Cl | 96 | 1.9 | 28 | 2.1 | Toxic | 
4 | COC(=O)C(=C/c1cc(OC)c(OC)c(OC)c1)/C(C(N)=O)=C(/C)c1ccccc1 |  |  |  |  |  | Activity [10]: 0.2
5 | COC(=O)C(/C(=C\c1ccccc1)C(N)=O)=C(\C)c1cc(OC)c(OC)c(OC)c1 |  |  |  |  |  | Activity [10]: 0.3
6 | COC(=O)C(=C/c1cc(OC)c(OC)c(OC)c1)/C(=C\c1ccccc1)C(N)=O |  |  |  |  |  | Activity [10]: 0.9
7 | COc1cc(OC)cc(/C(C)=C2\C(=O)N(Cc3cccnc3)C(=O)\C2=C\c2ccccc2)c1.Cl | 47 | 1.4 |  | 1 |  | remaining at 1 h [4]: 65%; solubility [7]: 0.038 mg/mL
8 | COC(=O)C(=C(/C)c1cc(OC)cc(OC)c1)/C(=C\c1ccccc1)C(=O)Nc1cccnc1.Cl | 88 | 1.1 | 17 | 2.2 |  | 
9 | COC(=O)C(=C(/C)c1cc(OC)cc(OC)c1)/C(=C\c1ccccc1)C(=O)NC1CCN(C)CC1 |  | < 0.1 |  | 0.8 |  | 
10 | COC(=O)C(=C/c1cc(OC)c(OC)c(OC)c1)/C(=C/c1ccccc1)C(N)=O |  |  |  |  |  | Activity [10]: 0.7
11 | COC(=O)C(=C(/C)c1cc(OC)c(OC)c(OC)c1)/C(=C\c1ccccc1)C(N)=O | 91 | 0.7 | 9 | 1.5 | Non-toxic | Activity [10]: 1
12 | COC(=O)C(=C(/C)c1cc(OC)cc(OC)c1)/C(=C\c1ccccc1)C(=O)NN1CC[N+](C)([O-])CC1 |  |  |  | 0.2 |  | 
13 | COC(=O)C(=C(/C)c1cc(OC)cc(OC)c1)/C(=C\c1ccccc1)C(=O)Nc1ncccn1 |  |  |  | 0.1 |  | 
14 | COC(=O)C(=C(/C)c1cc(OC)cc(OC)c1)/C(=C\c1ccccc1)C(=O)Nc1nnn[nH]1 |  |  |  | 0.1 |  | 
15 | COC(=O)C(=C(/C)c1cc(OC)cc(OC)c1)/C(=C\c1cccnc1)C(N)=O |  | 1.2 |  | 0.8 |  | 
16 | COC(=O)C(=C(/C)c1cc(OC)cc(OC)c1)/C(=C\c1ccccc1)C(=O)O |  | 0.3 |  | 0.4 |  | 
17 | COC(=O)C(=C(/C)c1cc(OC)cc(OC)c1)/C(=C\c1ccccc1)C(=O)N1CCN(C)CC1 |  | 0.3 |  | 0.3 |  | 
18 | COC(=O)C(=C(/C)c1cc(OC)cc(OC)c1)/C(=C\c1ccccc1)C(=O)NN1CCN(C)CC1.Cl | 91 | 0.9 | 49 | 1.5 | Non-toxic | ED50 [11]: 0.8 mg/kg/day; Activity [12]: Non-toxic; inhibition in vivo at 10 mg/kg [13]: 22%; selectivity ratio [14]: > 125; ED100 [15]: > 100 mg/kg/day; solubility [7]: > 4 mg/mL
19 | CC(=O)CC(c1ccccc1)c1c(O)c2ccccc2oc1=O (configuration not stated) [WARFARIN] |  |  |  |  |  | ED50 [11]: 0.1 mg/kg/day; selectivity ratio [14]: 2; ED100 [15]: 0.2 mg/kg/day
20 | COC(=O)C(=C(/C)c1cc(OC)cc(OC)c1)/C(=C\c1ccccc1)C(=O)Nc1ccncc1.Cl | 85 | 1.1 | 52 | 1.8 | Non-toxic | Activity [12]: Toxic
21 | COC(=O)C(=C\c1cc(OC)c(OC)c(OC)c1)/C(=C\c1ccccc1)C(N)=O |  |  |  |  |  | Activity [10]: 0.7
22 | COC(=O)C(=C(/C)c1cc(OC)cc(OC)c1)/C(=C\c1ccccc1)C(=O)Nc1cccc2cccnc12 |  |  |  | 0.4 |  | 
23 | COC(=O)C(=C(/C)c1cc(OC)cc(OC)c1)/C(=C\c1ccncc1)C(N)=O.Cl | 97 | 1.1 | 78 | 1.5 | Toxic | 
24 | COC(=O)C(=C/c1cc(OC)c(OC)c(OC)c1)/C(C(N)=O)=C(\C)c1ccccc1 |  |  |  |  |  | Activity [10]: 0.3
25 | COC(=O)C(=C(/C)c1cc(OC)cc(OC)c1)/C(=C\c1ccccc1)C(=O)NCc1cccnc1.Cl | 90 | 1.8 | 21 | 1.3 | Non-toxic | Activity [12]: Toxic
26 | COC(=O)C(=C(/C)c1cc(OC)cc(OC)c1)/C(=C\c1ccccc1)C(=O)Nn1cnnc1 |  |  |  | 0.6 |  | 
